Experimental data gathered from unrelated publications.
Target: Death-associated protein kinase 2 (DAPK2, Homo sapiens, UniProt Q9UIK4)

Compound	assay	setting	quantity	value
O=c1[nH]c2ccccc2n1C1CCN(Cc2ccc(-c3[nH]c4cc5ncnc5cc4nc3-c3ccccc3)cc2)CC1	cell-free assay	0.5 µM	remaining signal	99%
Cc1nn(C)cc1-c1nc2c(N3CCN(Cc4ccc(Cl)cc4)CC3)c(Cl)cnc2[nH]1	binding, competition with immobilised ligand	1 µM	remaining binding	80%
COc1ncccc1-c1cnn2ccc(N3CCN(C(=O)OC(C)C)CC3)nc12	binding, competition with immobilised ligand	1 µM	remaining binding	86%
CC(C)(C)c1cc(C=C(C#N)C#N)cc(Br)c1O	enzyme activity, inhibitor	0.5 µM	remaining activity	108%
Cn1cncc1[C@@](O)(COc1ccc(C#N)cc1-c1ccc(OC(F)(F)F)cc1)c1ccc(C#N)cc1	cell-free assay, competition with immobilised ligand	1 µM	remaining binding	97%
COc1cc(Nc2ncc(F)c(Nc3ccc4c(n3)NC(=O)C(C)(C)O4)n2)cc(OC)c1OC	binding, competition with immobilised ligand	10 µM	inhibition	95%
Nc1ncc(-c2nc(N3CCOCC3)nc(N3CCOCC3)n2)c(C(F)F)n1	binding, competition with immobilised ligand	10 µM	remaining binding	76%
N#CC1(c2ccccn2)CCN(Cc2cc(C(=O)O)c(=O)n3ccccc23)CC1	cell-free assay, competition with immobilised ligand	1 µM	remaining binding	99%
